Measured values taken from ChEMBL document CHEMBL4602720, “Degradation versus Inhibition: Development of Proteolysis-Targeting Chimeras for Overcoming Statin-Induced Compensatory Upregulation of 3-Hydroxy-3-methylglutaryl Coenzyme A Reductase” (J Med Chem, 2020).
Calls of active or inactive are those of the source. No cut-off for these calls is given here.

Tests used:
[1] = target: T1, Protein cereblon/3-hydroxy-3-methylglutaryl-coenzyme A reductase (Cricetulus griseus) (UniProt P00347+G3H338); test: (§1) Protac activity at CRBN/HMGCR in Insig-1/Insig-2 deficient Chinese hamster SRD15 cells assessed as induction of HMGCR degradation after 16 hrs by immunoblotting analysis
Outline: (§2)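 SRD15 cells treated with compound at varying concentrations for 16 h, final DMSO ≤0.1%; RIPA lysates (Lowry protein) immunoblotted for HMGCR, densitometry normalized to actin, DMSO set to 1; DC50 = concentration giving 50% loss versus DMSO, fitted to dose-response curve, mean of 3 independent experiments.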

[2] = target: T2, Protein cereblon/3-hydroxy-3-methylglutaryl-coenzyme A reductase (Cricetulus griseus, UniProt P00347+G3H338); test: as §1; outline: as §2
T2 sequence (P00347 whole entry): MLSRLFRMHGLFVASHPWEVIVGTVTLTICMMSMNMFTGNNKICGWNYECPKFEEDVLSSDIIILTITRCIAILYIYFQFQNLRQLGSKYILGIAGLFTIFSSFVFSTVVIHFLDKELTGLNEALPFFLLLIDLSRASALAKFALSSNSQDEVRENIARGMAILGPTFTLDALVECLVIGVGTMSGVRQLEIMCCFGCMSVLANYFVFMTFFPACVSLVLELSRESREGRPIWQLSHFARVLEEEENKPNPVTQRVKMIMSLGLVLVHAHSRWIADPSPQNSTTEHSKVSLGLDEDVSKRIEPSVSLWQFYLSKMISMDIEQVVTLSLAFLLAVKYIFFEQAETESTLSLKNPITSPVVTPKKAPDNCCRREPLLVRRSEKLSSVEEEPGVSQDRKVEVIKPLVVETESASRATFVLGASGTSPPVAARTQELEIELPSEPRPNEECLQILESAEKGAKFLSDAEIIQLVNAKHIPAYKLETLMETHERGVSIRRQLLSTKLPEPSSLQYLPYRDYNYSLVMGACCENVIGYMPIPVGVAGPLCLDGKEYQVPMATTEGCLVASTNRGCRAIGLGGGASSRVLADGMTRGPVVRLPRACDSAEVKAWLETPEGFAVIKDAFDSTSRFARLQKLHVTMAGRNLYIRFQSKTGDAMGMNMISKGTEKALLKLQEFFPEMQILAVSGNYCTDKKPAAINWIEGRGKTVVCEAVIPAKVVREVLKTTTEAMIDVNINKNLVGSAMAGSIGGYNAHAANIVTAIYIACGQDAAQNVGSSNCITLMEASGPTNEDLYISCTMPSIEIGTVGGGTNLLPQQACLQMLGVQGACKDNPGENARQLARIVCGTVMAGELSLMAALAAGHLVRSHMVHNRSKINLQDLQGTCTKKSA
T2 sequence (G3H338 whole entry): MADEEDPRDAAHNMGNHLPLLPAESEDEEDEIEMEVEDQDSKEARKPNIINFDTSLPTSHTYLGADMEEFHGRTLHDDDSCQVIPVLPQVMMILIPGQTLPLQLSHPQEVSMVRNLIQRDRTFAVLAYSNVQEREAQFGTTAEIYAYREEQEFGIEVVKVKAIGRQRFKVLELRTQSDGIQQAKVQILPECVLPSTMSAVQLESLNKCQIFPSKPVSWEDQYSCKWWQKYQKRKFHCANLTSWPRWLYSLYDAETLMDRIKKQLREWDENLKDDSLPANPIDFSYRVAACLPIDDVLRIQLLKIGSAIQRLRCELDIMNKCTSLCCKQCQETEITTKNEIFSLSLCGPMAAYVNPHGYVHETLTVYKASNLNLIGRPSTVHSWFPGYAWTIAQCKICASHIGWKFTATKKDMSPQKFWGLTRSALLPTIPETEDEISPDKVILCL

[3] = target: T1, Protein cereblon/3-hydroxy-3-methylglutaryl-coenzyme A reductase (Cricetulus griseus); test: Protac activity at CRBN/HMGCR in Insig-1/Insig-2 deficient Chinese hamster SRD15 cells assessed as HMGCR level at 1 uM after 16 hrs in presence of 0.1 uM atorvastatin by immunoblotting analysis (reference value: 1)
[4] = target: T1, Protein cereblon/3-hydroxy-3-methylglutaryl-coenzyme A reductase (Cricetulus griseus); test: Protac activity at human Flag-tagged CRBN YW/AA mutant /T7-tagged HMGCR transfected in Insig-1/Insig-2 deficient Chinese hamster SRD15 cells assessed as induction of HMGCR degradation at 0.01 to 1 uM after 16 hrs by immunoblotting analysis

In the case of `CC(C)c1c(C(=O)Nc2ccccc2)c(-c2cccc(OCCCc3cn(CCOCCOCCOCCOCCNc4cccc5c4C(=O)N(C4CCC(=O)NC4=O)C5=O)nn3)c2)c(-c2ccc(F)cc2)n1CC[C@@H](O)C[C@@H](O)CC(=O)O` (some centres undefined), the Activity [1] is reported as “Dose-dependent effect”, the DC50 [2] is reported as 100 nM and the fold change (FC) [3] is reported as 0.9. For the same compound, the Activity [4] was “inactive”.
